Results of several laboratories.
Target: Cholecystokinin receptor type A (CCKAR, Homo sapiens, UniProt P32238)
Residues used in one study (P32238 1-428): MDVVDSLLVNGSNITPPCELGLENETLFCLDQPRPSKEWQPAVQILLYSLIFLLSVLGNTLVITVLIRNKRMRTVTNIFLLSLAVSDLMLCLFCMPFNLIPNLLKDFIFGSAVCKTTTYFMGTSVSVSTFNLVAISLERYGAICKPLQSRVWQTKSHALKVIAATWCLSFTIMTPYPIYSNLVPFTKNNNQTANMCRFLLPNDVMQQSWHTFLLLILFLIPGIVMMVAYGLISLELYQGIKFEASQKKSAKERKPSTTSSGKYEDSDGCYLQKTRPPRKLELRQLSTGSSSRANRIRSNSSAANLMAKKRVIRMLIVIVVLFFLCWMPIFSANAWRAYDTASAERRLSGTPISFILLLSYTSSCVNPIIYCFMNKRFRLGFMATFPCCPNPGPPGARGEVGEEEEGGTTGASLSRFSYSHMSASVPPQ

| Compound | effect on | method | concentration | quantity | value |
| --- | --- | --- | --- | --- | --- |
| Cc1ncc(C)n2nc(/C=C/c3nc(N4CCCC4)cc(N4CCOCC4)n3)nc12 | ligand displacement | – | 10 µM | inhibition | -33% |
| Nc1ncc(-c2nc(N3CCOCC3)nc(N3CCOCC3)n2)c(C(F)F)n1 | cell-free assay | – | 10 µM | remaining signal | 118% |
| Clc1ccc2c(C3CCN(CCc4c[nH]c5ccccc45)CC3)c[nH]c2c1 | ligand displacement | radioligand | 10 µM | inhibition | 25% |
| COc1ccc(S(=O)(=O)N2CCCCC2)cc1C | ligand displacement | radioligand | 10 µM | inhibition | < 30% |
| O=C(Nc1cccnn1)N1CCN([C@@H]2CCOc3cc(C(F)(F)F)ccc32)CC1 | cell-free assay | – | 20 µM | inhibition | 20% |
| c1ccc(C(NCCNC(c2ccccc2)c2ccccc2)c2ccccc2)cc1 | cell-free assay | – | 10 µM | inhibition | 7% |
| CN(CCN1CCC(OC(=O)Nc2ccccc2-c2ccccc2)CC1)C(=O)c1ccc(CN2CCC(C(N)=O)CC2)cc1 | ligand displacement | radioligand | 1 µM | inhibition | 2% |
| C[C@H](C(=O)N[C@H]1COc2ccccc2[C@@H]1S(C)(=O)=O)c1ccc(F)cc1 | cell-free assay | – | 10 µM | inhibition | -11% |
| CCN(CC)CCCC[C@H](NC(=O)[C@H](CC(C)C)NC(=O)[C@H](C)NC(=O)[C@H](Cc1ccccc1)NC(=O)c1ccc(C(C)(C)C)cc1)C(=O)N[C@@H](CO)C(=O)OC | ligand displacement | radioligand | 10 µM | remaining binding | 67.2% |
